In ChEMBL document CHEMBL4680071, “Structure guided generation of thieno[3,2-d]pyrimidin-4-amine Mycobacterium tuberculosis bd oxidase inhibitors” (RSC Med Chem, 2021):

What was measured:
[1] = Inhibition of […] tuberculosis Erdman assessed as replicating ATP by measuring ATP depletion incubated for 15 hrs in presence of Q203 by BacTiter-Glo luminescence assay; set-up: species or system Mycobacterium tuberculosis str. Erdman
Outline: (§1)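 Cultures grown in Middlebrook 7H9 with 0.05% Tween 80, 0.5% glycerol, BSA fraction V, D-glucose and NaCl. Cells pelleted, resuspended in glycerol-free medium at about 10^7 CFU/mL, added to compound dilutions. Plates incubated 15 h at 37°C. BacTiter-Glo reagent added, luminescence read after 12 min to give ATP level. IC50 from curve fitting.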

[2] = Inhibition of cytochrome-bd oxidase in Mycobacterium tuberculosis H37Rv assessed as replicating ATP by measuring ATP depletion incubated for 15 hrs in absence of Q203 by BacTiter-Glo luminescence assay; outline: as §1
[3] = Inhibition of cytochrome-bd oxidase in Mycobacterium tuberculosis clinical isolate N0145 assessed as replicating ATP by measuring ATP depletion incubated for 15 hrs in absence of Q203 by BacTiter-Glo luminescence assay; outline: as §1

SMILES | IC50 [1] [µM] | IC50 [2] [µM] | IC50 [3] [µM]
CCc1nc(NCCCc2ccccc2)c2cc(C)sc2n1 | 0.083 |  | 
CCCCNc1nc(CC)nc2sc(C)cc12 | 3.2 |  | 
COc1nc2ccc(Br)cc2cc1[C@@H](c1ccccc1)[C@@](O)(CCN(C)C)c1cccc2ccccc12 [BEDAQUILINE] |  | 40 | 10
